Source: PubChem
T cruzi growth-1 = T. cruzi proliferation inhibition; inhibition, % at 8.34 µM; hit rate 5.9% among 77,000; T. cruzi beta-gal in NIH3T3, GalScreen luminescence, 90 h;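 active = mean inhibition above about 93%, with at least 55% of replicates each passing it, limit read from the data, passing the limit was not always enough; inconclusive = only one of those two conditions holds; inactive = neither condition holds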
IDH1 R132H inh = inhibitors of human IDH1 R132H | IDH1 R132H reductase, diaphorase/resazurin fluorescence, 60 min | inhibition, % at 10 µM | hit rate 0.18% among 70,000 | AID 624101 | O75874; in the data active = inhibition above about 34%; inconclusive = no clear call, values can overlap the other calls; inactive = below about 11%
Target sequence (O75874 whole entry R132H): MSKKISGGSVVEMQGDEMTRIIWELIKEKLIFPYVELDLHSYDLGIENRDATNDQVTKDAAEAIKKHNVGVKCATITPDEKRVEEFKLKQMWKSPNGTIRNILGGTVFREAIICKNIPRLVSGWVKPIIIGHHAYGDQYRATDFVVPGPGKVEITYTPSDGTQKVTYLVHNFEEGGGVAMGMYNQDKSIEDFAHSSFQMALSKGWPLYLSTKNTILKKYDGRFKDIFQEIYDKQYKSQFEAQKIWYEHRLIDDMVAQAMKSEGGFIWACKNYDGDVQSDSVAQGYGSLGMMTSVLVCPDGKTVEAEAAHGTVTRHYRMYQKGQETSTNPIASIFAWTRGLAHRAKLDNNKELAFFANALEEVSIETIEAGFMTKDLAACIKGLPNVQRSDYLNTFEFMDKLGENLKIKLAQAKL
GASC1 inh = blocks human GASC-1 (KDM4C) demethylase activity; Q9H3R0; inhibition, % at 12.5 µM; GST-KDM4C 2-372, H3K9me3 peptide, LANCE TR-FRET; hit rate 0.15% among 96,000;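 active = mean replicate inhibition above about 25%, with at least 55% of replicates also reaching it, limit read from the data, passing the limit was not always enough; inconclusive = only one of those two conditions met; inactive = neither condition met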
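material = GST-tagged GASC-1 (JMJD2C) catalytic fragment, aa 2-372 | amount = enzyme final amount 10 nM | medium = HEPES buffer, pH 7.5, plus ascorbate | also added = H3K9me3 peptide substrate, Fe(II), 2-oxoglutarate | dosing = single dose | times = 30 min demethylation and 1 h detection at room temperature | detection = LANCE TR-FRET | read-out basis = Fall in 671/618 emission ratio as inhibition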
T cruzi growth-2 = inhibitors of T. cruzi proliferation; T. cruzi beta-gal in NIH3T3, GalScreen luminescence, 90 h; shares compounds with T cruzi growth-1; hit rate 72% among 5,600; AID 651739; inhibition, % at 8.35 µM;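 active = mean replicate inhibition above about 95% and at least 55% of replicates individually reaching it, limit read from the data; inconclusive = only one of the two criteria is met; inactive = neither criterion is met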
T cruzi growth-3 = blocks T. cruzi growth in NIH3T3 host cells; T. cruzi beta-gal in NIH3T3, GalScreen luminescence, 90 h; shares compounds with T cruzi growth-1; hit rate 21% among 5,600; inhibition, % at 2.09 µM; AID 651740;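 active = mean inhibition above about 95%, with at least 55% of replicates also reaching it, limit read from the data; inconclusive = meets just one of the two conditions; inactive = meets neither condition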
NIH3T3 tox = NIH/3T3 (mouse) viability loss; shares compounds with T cruzi growth-1; NIH/3T3 viability, CellTiter-Glo ATP luminescence, 90 h; cytotoxicity (signal decrease), % at 8.35 µM; hit rate 14% among 5,600; AID 651742;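 active = mean signal decrease across replicates above about 35% based on untreated-well scatter, with enough replicates individually passing, limit read from the data; inconclusive = no rule stated though some were filed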
3T3 cytotox 2 = cytotoxicity in mouse NIH/3T3 fibroblasts | NIH/3T3 viability, CellTiter-Glo ATP luminescence, 90 h | hit rate 56% among 5,600 | shares compounds with T cruzi growth-1 | inhibition, % at 24.9 µM;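 active = mean loss of cell viability signal at or above a set limit, and enough replicates individually reaching it; inconclusive = meets only the mean limit or only the replicate share; inactive = meets neither condition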
Hits are given with their value. Only a selection was taken, and hits are over-represented in it overall.

What do the screens show for `CCOc1ccc2nc(SCC(=O)Nc3ccc([N+](=O)[O-])cc3)[nH]c2c1`?
IDH1 R132H inh: inactive

What do the screens show for `O=C(NCCc1c[nH]c2ccccc12)NC12CC3CC(CC(C3)C1)C2`?
IDH1 R132H inh: inactive

Results for CN(c1cccc(NC(=O)CN2C(=O)c3cccc4cccc2c34)c1)S(C)(=O)=O ?
IDH1 R132H inh: inactive

What do the screens show for `CC(C)CC#Cc1ccc2c(c1)O[C@@H](CN(C)Cc1ccccc1F)[C@H](C)CN([C@H](C)CO)S2(=O)=O`?
T cruzi growth-1: inconclusive; IDH1 R132H inh: inactive; GASC1 inh: inactive; T cruzi growth-2: inactive; T cruzi growth-3: 105; NIH3T3 tox: 101; 3T3 cytotox 2: 104

What do the screens show for `CCCC#Cc1ccc([C@@H]2[C@H](C#N)N(C(=O)CN3CCOCC3)[C@H]2CO)cc1`?
T cruzi growth-1: 99; GASC1 inh: inactive; T cruzi growth-2: inactive; T cruzi growth-3: inactive; NIH3T3 tox: inactive; 3T3 cytotox 2: inactive

What do the screens show for `N#Cc1cccc(-c2ccc([C@@H]3[C@H](CO)N4CCCCN(C(=O)Nc5ccc(F)cc5)C[C@@H]34)cc2)c1`?
T cruzi growth-1: inactive; GASC1 inh: inactive

What do the screens show for `C[C@@H]1CN([C@@H](C)CO)C(=O)c2cc(NS(=O)(=O)c3ccc(Cl)cc3)ccc2O[C@@H](C)CCCCO[C@H]1CN(C)Cc1ccccc1`?
T cruzi growth-1: 109; IDH1 R132H inh: inactive; GASC1 inh: inactive; T cruzi growth-2: 109; T cruzi growth-3: 107; NIH3T3 tox: inactive; 3T3 cytotox 2: 88

How did C[C@H](CO)N1C[C@H](C)[C@H](CN(C)Cc2cccc(F)c2)Oc2cc(-c3ccc(F)cc3)ccc2S1(=O)=O do in these assays?
T cruzi growth-1: inactive; IDH1 R132H inh: inactive; GASC1 inh: inactive

What do the screens show for `CCS(=O)(=O)Nc1ccc2c(c1)C(=O)N(C)[C@@H]1CC[C@@H](CC(=O)N[C@@H]3CCN(Cc4ccccc4)C3)O[C@@H]1CO2`?
T cruzi growth-1: inactive; GASC1 inh: inactive

What do the screens show for `O=C(CCSc1nc(-c2ccco2)cc(C(F)(F)F)n1)Nc1cccnc1`?
IDH1 R132H inh: inactive

Results for C[C@@H]1CCCCO[C@H](CN(C)C(=O)Nc2cccc3ccccc23)[C@H](C)CN([C@@H](C)CO)C(=O)c2cc(NC(=O)Nc3ccc(F)cc3)ccc2O1 ?
T cruzi growth-1: 100.9; GASC1 inh: inactive; T cruzi growth-2: 111.6; T cruzi growth-3: inactive; NIH3T3 tox: inactive; 3T3 cytotox 2: inactive

What do the screens show for `COc1ccccc1NC(=O)COc1ccc(Cl)cc1CO`?
IDH1 R132H inh: inactive

What do the screens show for `CCC(=O)Nc1ccc2c(c1)C(=O)N(C)[C@H]1CC[C@H](CC(=O)Nc3ccc(C(C)C)cc3)O[C@@H]1CO2`?
T cruzi growth-1: inactive; GASC1 inh: inactive

What do the screens show for `O=S(=O)(c1cccs1)N1CCCCN2[C@@H](CO)[C@H](c3ccc(Br)cc3)[C@@H]2C1`?
T cruzi growth-1: 103; GASC1 inh: inactive; T cruzi growth-2: 105; T cruzi growth-3: inactive; NIH3T3 tox: inactive; 3T3 cytotox 2: inactive

Results for CC(C)CC#Cc1ccc2c(c1)O[C@H](CN(C)Cc1ccccc1F)[C@H](C)CN([C@@H](C)CO)S2(=O)=O ?
T cruzi growth-1: inconclusive; IDH1 R132H inh: inactive; GASC1 inh: inactive; T cruzi growth-2: 107; T cruzi growth-3: inactive; NIH3T3 tox: inactive; 3T3 cytotox 2: 105

What do the screens show for `O=C(C[C@H]1CC[C@H]2[C@@H](COC[C@H](O)CN2S(=O)(=O)c2cccc(Cl)c2)O1)Nc1ccc(-c2ccccc2)cc1`?
T cruzi growth-1: inactive; GASC1 inh: inactive

Results for C[C@@H]1CN([C@H](C)CO)S(=O)(=O)c2ccc(-c3ccncc3)cc2O[C@H]1CN(C)Cc1ccccc1 ?
T cruzi growth-1: inconclusive; IDH1 R132H inh: inactive; GASC1 inh: inactive; T cruzi growth-2: 98; T cruzi growth-3: 100; NIH3T3 tox: 60; 3T3 cytotox 2: 94
